Screening results (PubChem)
In the library only some 3% were active in any assay of this set; here they are far more common.
SR-BI uptake up = enhances SR-BI lipid uptake from DiI-HDL; CHO ldlA[mSR-BI] cells, DiI-HDL uptake fluorescence, 3 h; 100 = double the neutral-control signal; actives 0.096% (n = 320,000); activation, % at 12.5 µM;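 active means mean replicate activation of at least 60% and every replicate at or above 60%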
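Material: SR-BI-overexpressing, LDLR-lacking CHO cells; schedule: compound exposure 3 h, 37 °C; reagent: DiI-labelled HDL at 10 µg/mL final; technique: bottom-read fluorescence, 550/595 nm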
SR-BI HDL uptake = mouse SR-BI HDL lipid transfer inhibition; Q61009; ldlA[mSR-BI] CHO cells, DiI-HDL uptake fluorescence, 3 h; inhibition, % at 12.5 µM; actives 0.96% (n = 320,000);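 active means mean replicate inhibition of at least 70% and a set share of replicates each scoring 70 or more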
DNA FID counter = fluorescent intercalator displacement, NS3 helicase counter-screen; actives 0.17% (n = 290,000); DNA fluorescent intercalator displacement, fluorescence; AID 1845; inhibition, % at 7.9 µM; in the data active means inhibition above about 37%;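 further: higher means more ethidium bromide displaced from hairpin DNA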
ANO1 block = mouse TMEM16A channel inhibition, primary screen | normalized B-score (activity score, 25-100; higher = stronger inhibition) at 10 µM | AID 588511 | Q8BHY3 | actives 1.2% (n = 310,000) | HEK293 TMEM16A/YFP iodide influx fluorescence, ionomycin;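 active means ratio plate-corrected score three or more library SD toward inhibition, starting fluorescence score within five deviations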;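 further: score derived from kinetic fluorescence span divided by baseline fluorescence per well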
Kir21 inh = blocks the mouse Kir2.1 inward-rectifier potassium channel; P35561; HEK293-Kir2.1, FluxOR thallium flux fluorescence; stronger effect = lower value; B-score at 10 µM; actives 0.85% (n = 310,000);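 active means fluorescence ratio B-score at or below minus 3 SD of library scores, with starting-brightness B-score within 2 SD, cut at about -4.2 in these data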;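 further: channel flux triggered by added potassium and thallium sulfate stimulus; B-score of peak minus minimum fluorescence over baseline after thallium stimulus; more negative B-score means stronger Kir2.1 block with less thallium influx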
ANO1 activ = mouse TMEM16A channel activation, primary screen; actives 0.3% (n = 340,000); B-score at 10 µM; HEK293 TMEM16A/YFP-H148Q/I152L, iodide quench fluorescence; stronger effect = lower value; Q8BHY3;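 active means fluorescence-ratio B-score plate-corrected deviation score at least 3 library SD below zero, with starting fluorescence score within 5 deviations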;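 further: channel opened by trigger with iodide after compound preincubation; score built on the fluorescence ratio of max minus min over baseline; more negative score means more quench and so TMEM16A activation or potentiation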
Hits are given with their value.

CCOc1ccc(Nc2nc(NCC3CCCO3)c3ccccc3n2)cc1 (configuration not stated) was read as SR-BI uptake up inactive, SR-BI HDL uptake inactive, DNA FID counter 39, ANO1 block inactive, Kir21 inh -7.1 and ANO1 activ inactive.
CCCOc1cc(N(CC)CC)ccc1/C=C(/C#N)c1nc2ccc(C)cc2[nH]1 was read as SR-BI uptake up inactive, SR-BI HDL uptake 89, DNA FID counter inactive, ANO1 block inactive, Kir21 inh inactive and ANO1 activ inactive.
Screening Oc1ccccc1C=NNc1nc2ccccc2s1 returned SR-BI uptake up inactive, SR-BI HDL uptake 101.0 and ANO1 activ inactive.
Screening COc1ccc(NC(=O)CCC(=O)N2CCC(c3ccccc3)=N2)cc1S(=O)(=O)N1CCCCC1 returned SR-BI uptake up inactive, SR-BI HDL uptake inactive and ANO1 activ inactive.
c1ccc(OCCOCCN2CCc3ccccc3C2)cc1 was read as SR-BI uptake up inactive, SR-BI HDL uptake inactive, DNA FID counter inactive, ANO1 block inactive, Kir21 inh inactive and ANO1 activ inactive.
For CC(C)(CCO)Nc1ncnc2onc(-c3ccc(F)cc3)c12 the results were SR-BI uptake up inactive, SR-BI HDL uptake inactive, DNA FID counter inactive, ANO1 block inactive, Kir21 inh inactive and ANO1 activ inactive.
CC(C)(C)OC(=O)NCCc1nnc(SCc2c(Cl)cccc2Cl)o1 was read as SR-BI uptake up inactive, SR-BI HDL uptake inactive, DNA FID counter inactive, ANO1 block inactive, Kir21 inh inactive and ANO1 activ inactive.
`O=C1CC(=Nc2ccccc2)NN1c1ccccc1` gave SR-BI uptake up inactive, SR-BI HDL uptake 107.7, DNA FID counter inactive, ANO1 block inactive, Kir21 inh inactive and ANO1 activ inactive.
`CN[C@@H]1CC[C@H](c2ccc(Cl)c(Cl)c2)c2ccccc21` gave SR-BI uptake up inactive, SR-BI HDL uptake inactive, ANO1 block inactive, Kir21 inh -5.8 and ANO1 activ inactive.
`O=C(Nc1sc2c(c1-c1nc3ccccc3[nH]1)CCCC2)C1CCCC1` gave SR-BI uptake up inactive, SR-BI HDL uptake 89, DNA FID counter inactive, ANO1 block inactive, Kir21 inh inactive and ANO1 activ inactive.
Cc1ccc(SCCOCCN2CCc3ccccc3C2)cc1 was read as SR-BI uptake up inactive, SR-BI HDL uptake inactive, DNA FID counter inactive, ANO1 block inactive, Kir21 inh -4.62 and ANO1 activ inactive.
Screening COc1cc(CNC(C)c2ccccc2)cc(Cl)c1OCC(=O)Nc1ccccc1 (configuration not stated) returned SR-BI uptake up inactive, SR-BI HDL uptake inactive, DNA FID counter inactive, ANO1 block inactive, Kir21 inh -9.5 and ANO1 activ inactive.
Screening CCOc1ccc(Nc2ccc([N+](=O)[O-])c3nonc23)cc1 returned SR-BI uptake up inactive, SR-BI HDL uptake inactive, DNA FID counter inactive, ANO1 block 100, Kir21 inh inactive and ANO1 activ inactive.
C/C(=N\Nc1ccc(C(=O)O)cc1)c1ccc(-n2ccnc2)cc1 was read as SR-BI uptake up inactive, SR-BI HDL uptake inactive, DNA FID counter inactive, ANO1 block inactive, Kir21 inh inactive and ANO1 activ inactive.
`CCOc1ccccc1NC(=O)c1sc2ncn(CC(=O)N3CCOCC3)c(=O)c2c1C` gave SR-BI uptake up inactive, SR-BI HDL uptake 71.2, DNA FID counter inactive, ANO1 block inactive, Kir21 inh inactive and ANO1 activ inactive.
`Cc1cnc(C(=O)OCC(=O)Nc2cc(Cl)ccc2C#N)cn1` gave SR-BI uptake up inactive, SR-BI HDL uptake inactive and ANO1 activ inactive.
`COc1cc2ccccc2cc1C(=O)OCC(=O)N(C)c1c(N)n(Cc2ccccc2)c(=O)[nH]c1=O` gave SR-BI uptake up inactive, SR-BI HDL uptake inactive, ANO1 block inactive, Kir21 inh inactive and ANO1 activ inactive.
`Cc1ccccc1C(=O)c1cccn1CC(=O)NCC(C)c1ccccc1` (configuration not stated) gave SR-BI uptake up inactive, SR-BI HDL uptake inactive, DNA FID counter inactive, ANO1 block inactive, Kir21 inh -6.37 and ANO1 activ inactive.
Screening O=C(Nc1nc2ccccc2[nH]1)C1CC1 returned SR-BI uptake up inactive, SR-BI HDL uptake inactive, DNA FID counter inactive, ANO1 block inactive, Kir21 inh inactive and ANO1 activ -5.8.
`COc1ccc(/C=N/NC(=O)c2ccc(COc3ccccc3Cl)o2)c(OC)c1C` gave SR-BI uptake up inactive, SR-BI HDL uptake 76, DNA FID counter inactive, ANO1 block inactive, Kir21 inh inactive and ANO1 activ inactive.
For CCC(=O)Nc1ccc(C(=O)COC(=O)c2sc(C)nc2C)cc1 the results were SR-BI uptake up inactive, SR-BI HDL uptake inactive and ANO1 activ inactive.
C[C@H](CO)N1C[C@H](C)[C@@H](CN(C)S(=O)(=O)c2ccccc2)Oc2ccc(NS(=O)(=O)c3cn(C)cn3)cc2C1=O was read as SR-BI uptake up inactive, SR-BI HDL uptake inactive and ANO1 activ inactive.
`CC1O[C@@H](OC2C(O)C(O)C(CO)O[C@H]2OC2C[C@]3(C)C(CC(O)C4[C@@H]([C@]5(C)CC[C@@H](C(C)(C)O)O5)CC[C@]43C)[C@@]3(C)CCC(O)C(C)(C)C23)C(O)C(O)C1O` (some centres not stated) gave SR-BI uptake up inactive, SR-BI HDL uptake inactive and ANO1 activ inactive.
`S=C(Nc1ccc(Oc2ccccc2)cc1)NC1CCCCCC1` gave SR-BI uptake up inactive, SR-BI HDL uptake inactive, DNA FID counter inactive, ANO1 block 100, Kir21 inh inactive and ANO1 activ inactive.
For O=C(O)C1C2C=CC(C2)C1C(=O)NCc1ccc(Cl)cc1Cl (configuration not stated) the results were SR-BI uptake up inactive, SR-BI HDL uptake inactive, DNA FID counter inactive, ANO1 block inactive, Kir21 inh inactive and ANO1 activ inactive.
Screening CC(C)(C)OC(=O)NC(Cc1ccccc1)C(=O)N1CCC(C(=O)NCC(=O)Nc2ccc(F)cc2)CC1 (configuration not stated) returned SR-BI uptake up inactive, SR-BI HDL uptake inactive, DNA FID counter inactive, ANO1 block inactive, Kir21 inh inactive and ANO1 activ inactive.
O=C(CSCc1ccccc1Cl)NN=C1CCCCCC1 was read as SR-BI uptake up inactive, SR-BI HDL uptake inactive, DNA FID counter inactive, ANO1 block inactive, Kir21 inh inactive and ANO1 activ inactive.
Screening Cc1ccc(O)c(NC2=C(Cl)C(=O)N(Cc3ccccc3)C2=O)c1 returned SR-BI uptake up inactive, SR-BI HDL uptake 76.5, DNA FID counter inactive, Kir21 inh inactive and ANO1 activ inactive.
